Experiments:
[1] = folding enthalpy; higher = less favourable; fluorescence melt of hairpins on a sequencing array, two-state fit; conditions: sodium 0.088 M
How it was run: (§1)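 Melting temperature and folding enthalpy were obtained by bootstrapped two-state fitting. Fits used Cy3 fluorescence of library hairpins with annealed Cy3 and quencher oligos on a sequenced MiSeq flow cell, imaged in 50 mM Na-HEPES pH 8.0, 25 mM NaCl in 2.5 °C steps up to 60 °C and normalised to pre-quench Cy3 and control constructs. Four replicates were combined by inverse-variance weighting, and fitted temperatures were raised by 9.35 °C to match UV melts.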

[2] = melting temperature; fluorescence melt of hairpins on a sequencing array, two-state fit, raised by 9.35 °C to match UV melts; conditions: sodium 0.088 M
How it was run: as §1

Row | Sequence | folding enthalpy [1] [kcal/mol] | Tm [2] [°C]
1 | GATCTGCTCTCAGATC ((((((....)))))) | -36.6 | 48.4
2 | GATCTGGAATCAGATC ((((((....)))))) | -40.5 | 54.3
3 | GATCTGGACACAGATC ((((((....)))))) | -38.8 | 58.5
4 | GATCTGGACCAGATC ((((((...)))))) | -39.7 | 49.9
5 | GATCTGGACCCAGATC ((((((....)))))) | -43.8 | 53
6 | GATCTGGACGCAGATC ((((((....)))))) | -47 | 51.3
7 | GATCTGGAGCCAGATC ((((((....)))))) | -37.6 | 49.5
8 | GATCTGGATTCAGATC ((((((....)))))) | -39.3 | 48.6
9 | GATCTGGCCGCAGATC ((((((....)))))) | -36 | 52.3
10 | GATCTGGCGCAGATC ((((((...)))))) | -27.4 | 47.5
11 | GATCTGGCGCCAGATC ((((((....)))))) | -47.8 | 60.5
12 | GATCTGGCTTCAGATC ((((((....)))))) | -37.8 | 50.6
13 | GATCTGGGAAACCAGATC (((((((....))))))) | -45.4 | 58.5
14 | GATCTGGGAAACCAGGTC ((.((((....)))).)) | -25 | 48.4
15 | GATCTGGGAGCAGATC ((((((....)))))) | -35.4 | 53.8
16 | GATCTGGGATCAGATC ((((((....)))))) | -40.7 | 53.3
17 | GATCTGGGCCCAGATC ((((((....)))))) | -56.3 | 58.9
18 | GATCTGGTAACAGATC ((((((....)))))) | -27 | 60.5
19 | GATCTGGTGCAGATC ((((((...)))))) | -31.1 | 49.5
20 | GATCTGGTTTCAGATC ((((((....)))))) | -35.9 | 51.1
21 | GATCTGTAACAGATC ((((((...)))))) | -33.5 | 48.6
22 | GATCTGTAGCAGATC ((((((...)))))) | -37.4 | 47.3
23 | GATCTGTCATCAGATC ((((((....)))))) | -38.1 | 50.1
24 | GATCTGTCGGCAGATC ((((((....)))))) | -45.6 | 51.1

Row | Sequence | folding enthalpy [1] [kcal/mol] | Tm [2] [°C]
25 | GATCTGTCGTCAGATC ((((((....)))))) | -37.6 | 50.5
26 | GATCTGTCTCAGATC ((((((...)))))) | -28.1 | 49.3
27 | GATCTGTCTCCAGATC ((((((....)))))) | -45.9 | 48.4
28 | GATCTGTGACCAGATC ((((((....)))))) | -36.5 | 47.8
29 | GATCTGTGATCAGATC ((((((....)))))) | -34 | 49.2
30 | GATCTGTGCCAGATC ((((((...)))))) | -38 | 51.1
31 | GATCTGTGCGCAGATC ((((((....)))))) | -47.1 | 57
32 | GATCTGTGGACAGATC ((((((....)))))) | -45.1 | 53.2
33 | GATCTGTGTTCAGATC ((((((....)))))) | -34.2 | 51.7
34 | GATCTGTTAGCAGATC ((((((....)))))) | -42.9 | 52.3
35 | GATCTGTTCCCAGATC ((((((....)))))) | -33.7 | 48.6
36 | GATCTGTTTACAGATC ((((((....)))))) | -44.4 | 58.6
37 | GATCTTAAAAAAGATC ((((((....)))))) | -20.3 | 33.7
38 | GATCTTAAAGAAGATC ((((((....)))))) | -16.8 | 34.8
39 | GATCTTAACAAAGATC ((((((....)))))) | -33 | 42.5
40 | GATCTTACATAAGATC ((((((....)))))) | -35.9 | 43.1
41 | GATCTTACCTAAGATC ((((((....)))))) | -40.2 | 45
42 | GATCTTACGAAGATC ((((((...)))))) | -34.6 | 42.9
43 | GATCTTACGCAAGATC ((((((....)))))) | -31.1 | 42.9
44 | GATCTTACTCAAGATC ((((((....)))))) | -33.5 | 42.3
45 | GATCTTACTTAAGATC ((((((....)))))) | -35.6 | 44.1
46 | GATCTTAGTTAAGATC ((((((....)))))) | -34.9 | 44.1
47 | GATCTTATACAAGATC ((((((....)))))) | -33.8 | 42.6
48 | GATCTTATCAAAGATC ((((((....)))))) | -33.1 | 44.2

Row | Sequence | folding enthalpy [1] [kcal/mol] | Tm [2] [°C]
49 | GATCTTATCTAAGATC ((((((....)))))) | -41.9 | 45.2
50 | GATCTTATGAAGATC ((((((...)))))) | -28.1 | 42.4
51 | GATCTTCAAGAAGATC ((((((....)))))) | -33.5 | 46
52 | GATCTTCACAAGATC ((((((...)))))) | -28.7 | 45.8
53 | GATCTTCCACAAGATC ((((((....)))))) | -35.2 | 41.5
54 | GATCTTCCATAAGATC ((((((....)))))) | -33.9 | 43.4
55 | GATCTTCGAAAGATC ((((((...)))))) | -21.4 | 39.9
56 | GATCTTCGGAAGATC ((((((...)))))) | -33.3 | 41.9
57 | GATCTTCTCAAGATC ((((((...)))))) | -33.3 | 46.7
58 | GATCTTCTCTAAGATC ((((((....)))))) | -35 | 42.8
59 | GATCTTGAGGAAGATC ((((((....)))))) | -24.9 | 36.8
60 | GATCTTGAGTAAGATC ((((((....)))))) | -25.4 | 40.4
61 | GATCTTGATTAAGATC ((((((....)))))) | -26.6 | 41.8
62 | GATCTTGCACAAGATC ((((((....)))))) | -33.4 | 50.8
63 | GATCTTGCCAAAGATC ((((((....)))))) | -39 | 55
64 | GATCTTGCCTAAGATC ((((((....)))))) | -39.2 | 48.2
65 | GATCTTGCGGAAGATC ((((((....)))))) | -36 | 42.7
66 | GATCTTGCTTAAGATC ((((((....)))))) | -38 | 44
67 | GATCTTGGAGAAGATC ((((((....)))))) | -29.8 | 43.9
68 | GATCTTGGCGAAGATC ((((((....)))))) | -30.8 | 47
69 | GATCTTGGGAAGATC ((((((...)))))) | -22.8 | 39.7
70 | GATCTTGGGCAAGATC ((((((....)))))) | -37.4 | 46.7
71 | GATCTTGGTAAAGATC ((((((....)))))) | -41.3 | 53.5
72 | GATCTTGTGCAAGATC ((((((....)))))) | -47 | 46.4

Reference: the array DNA melting data of Ke et al. (doi:10.1101/2024.01.08.574731)
